From ChEMBL document CHEMBL2203109, “3-Phenyl substituted 6,7-dimethoxyisoquinoline derivatives as FtsZ-targeting antibacterial agents” (Bioorg Med Chem, 2012) come the findings set out here.

Structures are written as SMILES. ≈ marks a conversion by molar mass, not a printed value. Calls of active or inactive are those of the source. The rule behind the calls is not given here.

The subject of data set [1] is Staphylococcus aureus. Put plainly: Antibacterial activity against log-phase methicillin-sensitive Staphylococcus aureus 8325-4 assessed as growth inhibition after 24 hrs by broth microdilution method. The format is functional. The following applies: 8325-4, 24 h. An outline of the steps:
(§1)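 CLSI broth microdilution. Log-phase bacteria at 10^5 CFU/mL with two-fold serial dilutions (64 to 0.031 μg/mL). S. aureus tested in cation-adjusted Mueller-Hinton broth; E. faecalis in brain–heart infusion broth. Aerobic incubation 24 h at 37 °C. OD600 read; MIC is the lowest concentration giving ≥90% growth inhibition.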

The subject of data set [2] is Enterococcus faecalis. The experiment in a line: Antibacterial activity against log-phase vancomycin-resistant Enterococcus faecalis ATCC 51575 assessed as growth inhibition after 24 hrs by broth microdilution method. Type of data set: functional. The settings on record: ATCC 51575, 24 h. The method, boiled down:
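CLSI broth microdilution in brain–heart infusion broth; log-phase bacteria at 10^5 CFU/mL, two-fold serial dilutions 64 to 0.031 μg/mL; 24 h aerobic incubation at 37 °C; OD600 read-out; MIC taken as lowest concentration inhibiting growth ≥90%.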

Data set [3] has as its system Enterococcus faecalis. Put plainly: Antibacterial activity against log-phase vancomycin-sensitive Enterococcus faecalis ATCC 19433 assessed as growth inhibition after 24 hrs by broth microdilution method. Type of data set: functional. The settings on record: ATCC 19433, 24 h. An outline of the steps: as §1
For data set [4], the system named is Staphylococcus aureus. The experiment in a line: Antibacterial activity against log-phase methicillin-resistant Staphylococcus aureus ATCC 33591 assessed as growth inhibition after 24 hrs by broth microdilution method. Type of data set: functional. The settings on record: ATCC 33591, 24 h. The method, boiled down:
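CLSI broth microdilution; 10^5 CFU/mL log-phase bacteria in cation-adjusted Mueller-Hinton broth with 2% NaCl, two-fold serial dilutions from 64 to 0.031 μg/mL; aerobic incubation 24 h at 37 °C; growth read as OD600; MIC = lowest concentration giving ≥90% growth inhibition.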

Data set [5] addresses T1, Cell division protein FtsZ (Staphylococcus aureus) (UniProt P0A031).
T1 sequence (whole entry): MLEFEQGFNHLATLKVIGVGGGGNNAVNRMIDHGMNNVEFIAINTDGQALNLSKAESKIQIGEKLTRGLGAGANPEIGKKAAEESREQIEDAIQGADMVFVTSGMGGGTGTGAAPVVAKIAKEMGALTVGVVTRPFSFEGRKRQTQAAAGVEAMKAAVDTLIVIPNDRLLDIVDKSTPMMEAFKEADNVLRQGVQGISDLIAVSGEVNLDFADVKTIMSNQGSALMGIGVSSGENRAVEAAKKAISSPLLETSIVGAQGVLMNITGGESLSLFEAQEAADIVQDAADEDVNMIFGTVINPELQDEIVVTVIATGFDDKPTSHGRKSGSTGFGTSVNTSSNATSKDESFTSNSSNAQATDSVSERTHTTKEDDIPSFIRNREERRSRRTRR
Put plainly: Induction of Staphylococcus aureus FtsZ polymerization at 40 ug/ml measured for 60 mins by microtiter plate-based light scattering assay. The method, boiled down:
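Turbidity assay. 10 μM SaFtsZ plus compound (0–40 μg/mL) in 50 mM Tris HCl pH 7.4, 50 mM KCl, 2 mM magnesium acetate, 5 mM CaCl2, pre-equilibrated 10 min at room temperature. Started by adding 1 mM GTP or FtsZ; A340 followed for 60 min at 25 °C. For polymer stability, 1 mM GDP added mid-run.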

Data set [6] concerns HEK293. The experiment in a line: Cytotoxicity against human HEK293 cells at 10 uM after 4 days by MTT assay. The format is cell-based. The settings on record: hek293, 96 h. The method, boiled down: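 MTT assay. HEK293 or MDCK cells kept at 37 °C, 5% CO2 in DMEM, seeded at 1500 cells per well. Continuous 4-day exposure to varying drug concentrations in triplicate wells, with a drug-free control. MTT read at end of day 4; IC50 determined.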

For data set [7], the target named is T1, Cell division protein FtsZ (Staphylococcus aureus). Put plainly: Residual Staphylococcus aureus GTPase activity assessed as inorganic phosphate release upon GTP hydrolysis at 40 ug/ml preincubated for 10 mins before substrate addition measured after 2 hrs by malachite green based colorimetric analysis.

As for `COc1cc(-c2cc3cc(OC)c(OC)c(OC)c3c(C)n2)cc(-c2ccc(-c3ccccc3)cc2)c1OC`, the MIC90 in data set [1], in data set [2], in data set [3] and in data set [4] was more than 64 µg/mL throughout.
For the molecule `COc1ccc2cc3[n+](cc2c1OC)CCc1cc2c(cc1-3)OCO2` [BERBERINE], the MIC90 in data set [1], in data set [2], in data set [3] and in data set [4] was more than 64 µg/mL in each case. Also, the result in data set [5] was inactive.
Regarding `CNc1nc(-c2cccc(-c3ccccc3)c2)cc2cc(OC)c(OC)cc12`, the MIC90 in data set [1], in data set [2], in data set [3] and in data set [4] was more than 64 µg/mL in each case.
For `CCC[C@@H]1C[C@@H](C(=O)N[C@@H]([C@H]2O[C@H](SC)[C@H](O)[C@@H](O)[C@H]2O)[C@H](C)Cl)N(C)C1` [CLINDAMYCIN], the MIC90 in data set [1] was 0.03 µg/mL (≈ 0.0706 µM); in data set [2], more than 64 µg/mL; in data set [3], 2 µg/mL (≈ 4.71 µM); in data set [4], more than 64 µg/mL.
On to `COc1cc2cc(-c3cccc(-c4ccccc4)c3)nc(N(C)C)c2cc1OC`, for which the MIC90 in data set [1], in data set [2], in data set [3] and in data set [4] was more than 64 µg/mL each time.
Consider `COc1cc2cc(-c3cccc(C(C)(C)C)c3)nc(CN)c2cc1OC`, for which the MIC90 turned out to be 4 µg/mL (≈ 11.4 µM) in data set [1], 32 µg/mL (≈ 91.3 µM) in data set [2], 32 µg/mL (≈ 91.3 µM) in data set [3] and 8 µg/mL (≈ 22.8 µM) in data set [4]. Also, in data set [6], the Activity entry is on record as “Non-toxic”.
Turning to `COc1cc2cc(-c3cccc(-c4ccc(C(C)(C)C)cc4)c3)nc(C)c2cc1OC`, the MIC90 in data set [1], in data set [2], in data set [3] and in data set [4] was more than 64 µg/mL each time. In addition, in data set [5], the outcome was inactive.
Take `COc1cc2cc(-c3cccc(-c4ccccc4)c3)[n+](C)c(C)c2c(OC)c1OC.[I-]`: the MIC90 in data set [1] turned out to be 8 µg/mL; in data set [2], 32 µg/mL; in data set [3], 32 µg/mL; in data set [4] it was 8 µg/mL.
On to `COc1cc2cc(-c3cccc(C(C)(C)C)c3)nc(C)c2cc1OC`, for which the MIC90 in data set [1], in data set [2], in data set [3] and in data set [4] was more than 64 µg/mL throughout. The outcome in data set [5] was inactive.
With `COc1cc2cc(-c3cccc(-c4ccccc4)c3)nc(C)c2c(OC)c1OC`, the MIC90 in data set [1], in data set [2], in data set [3] and in data set [4] was more than 64 µg/mL in each case.
Regarding `COc1cc2cc(-c3cccc(-c4ccccc4)c3)nc(C#N)c2cc1OC`, the MIC90 in data set [1], in data set [2], in data set [3] and in data set [4] was more than 64 µg/mL each time.
With `COc1cc(-c2cc3cc(OC)c(OC)c(OC)c3c(C)[n+]2C)cc(-c2ccc(-c3ccccc3)cc2)c1OC.[I-]`, the MIC90 in data set [1] is 1 µg/mL; in data set [2], 4 µg/mL.
`COc1cc2cc(-c3cccc(-c4ccccc4)c3)nc(CN=C(N)N)c2cc1OC`: the MIC90 in data set [1] stood at 2 µg/mL (≈ 4.85 µM); in data set [2] it was 8 µg/mL (≈ 19.4 µM); in data set [3] it was 8 µg/mL (≈ 19.4 µM); in data set [4], 2 µg/mL (≈ 4.85 µM). Also, the Activity result in data set [6] is “Non-toxic”.
As to `CN(C)[C@@H]1C(O)=C(C(N)=O)C(=O)[C@@]2(O)C(O)=C3C(=O)c4c(O)cccc4[C@@](C)(O)[C@H]3C[C@@H]12` [TETRACYCLINE], the MIC90 is 0.06 µg/mL (≈ 0.135 µM) in data set [1], more than 64 µg/mL in data set [2], 0.5 µg/mL (≈ 1.13 µM) in data set [3] and 64 µg/mL (≈ 144 µM) in data set [4].
For `C[n+]1cc2c3c(ccc2c2ccc4cc5c(cc4c21)OCO5)OCO3` [SANGUINARIUM] the same measures were 2 µg/mL, 16 µg/mL, 8 µg/mL and 2 µg/mL.
For `COc1cc2cc(-c3cccc(-c4ccccc4)c3)[n+](C)c(N(C)C)c2cc1OC.[I-]` the same measures were 8 µg/mL, 64 µg/mL, 64 µg/mL and 32 µg/mL.
For `COc1ccc2c(c[n+](C)c3c4cc5c(cc4ccc23)OCO5)c1OC` [CHELERYTHRINE] the same measures were 4 µg/mL, 32 µg/mL, 32 µg/mL and 4 µg/mL.
Turning to `COc1cc2cc(-c3cccc(-c4ccccc4)c3)[n+](C)c(C)c2cc1OC.[I-]`, the MIC90 was 16 µg/mL in data set [1], more than 64 µg/mL in data set [2], more than 64 µg/mL in data set [3] and 32 µg/mL in data set [4].
In the case of `Cc1onc(-c2ccccc2)c1C(=O)N[C@@H]1C(=O)N2[C@@H]1SC(C)(C)[C@@H]2C(=O)O` [OXACILLIN], the MIC90 in data set [1] was 0.06 µg/mL (≈ 0.149 µM); in data set [2], more than 64 µg/mL; in data set [3] it was 8 µg/mL (≈ 19.9 µM); in data set [4], more than 64 µg/mL.
Turning to `COc1cc2cc(-c3cccc(-c4ccccc4)c3)[n+](C)cc2cc1OC.[I-]`, the MIC90 is 16 µg/mL in data set [1], more than 64 µg/mL in data set [2], more than 64 µg/mL in data set [3] and 64 µg/mL in data set [4].
As to `COc1cc2cc(-c3cccc(C(C)(C)C)c3)[n+](C)c(C)c2cc1OC.[I-]`, the MIC90 in data set [1] was determined as 16 µg/mL; in data set [2], 64 µg/mL; in data set [3], 64 µg/mL; in data set [4] it was 16 µg/mL.
For the molecule `COc1cc2cc(-c3cccc(-c4ccccc4)c3)nc(CCN)c2cc1OC`, the MIC90 in data set [1] was 4 µg/mL (≈ 10.4 µM); in data set [2], more than 64 µg/mL; in data set [3], 16 µg/mL (≈ 41.6 µM); in data set [4], 4 µg/mL (≈ 10.4 µM).
Regarding `COc1cc2cnc(-c3cccc(-c4ccccc4)c3)cc2cc1OC`, the MIC90 in data set [1], in data set [2], in data set [3] and in data set [4] was more than 64 µg/mL in each case.
Regarding `CC[C@H]1OC(=O)[C@H](C)[C@@H](O[C@H]2C[C@@](C)(OC)[C@@H](O)[C@H](C)O2)[C@H](C)[C@@H](O[C@@H]2O[C@H](C)C[C@H](N(C)C)[C@H]2O)[C@](C)(O)C[C@@H](C)C(=O)[C@H](C)[C@@H](O)[C@]1(C)O` [ERYTHROMYCIN], the MIC90 in data set [1] is 0.1 µg/mL (≈ 0.136 µM); in data set [2], more than 64 µg/mL; in data set [3], 1 µg/mL (≈ 1.36 µM); in data set [4] it was more than 64 µg/mL.
On to `COc1cc2cc(-c3cccc(-c4ccccc4)c3)nc(C)c2cc1OC`, for which the MIC90 in data set [1], in data set [2], in data set [3] and in data set [4] was more than 64 µg/mL each time.
Consider `CN[C@H](CC(C)C)C(=O)N[C@H]1C(=O)N[C@@H](CC(N)=O)C(=O)N[C@H]2C(=O)N[C@H]3C(=O)N[C@H](C(=O)N[C@H](C(=O)O)c4cc(O)cc(O)c4-c4cc3ccc4O)[C@H](O)c3ccc(c(Cl)c3)Oc3cc2cc(c3O[C@@H]2O[C@H](CO)[C@@H](O)[C@H](O)[C@H]2O[C@H]2C[C@](C)(N)[C@H](O)[C@H](C)O2)Oc2ccc(cc2Cl)[C@H]1O` [VANCOMYCIN], for which the MIC90 in data set [1] was 1 µg/mL (≈ 0.69 µM); in data set [2], more than 64 µg/mL; in data set [3], 1 µg/mL (≈ 0.69 µM); in data set [4], 2 µg/mL (≈ 1.38 µM). Moreover, the outcome in data set [5] was inactive. Moreover, in data set [7], the residual activity is 99.7%.
In the case of `COc1cc2cc(-c3cccc(-c4ccc(-c5ccccc5)cc4)c3)nc(C)c2cc1OC`, the MIC90 in data set [1], in data set [2], in data set [3] and in data set [4] was more than 64 µg/mL in each case.
